In ChEMBL document CHEMBL1250546, “Synthesis of non-purine analogs of 6-aryl-9-benzylpurines, and their antimycobacterial activities. Compounds modified in the imidazole ring” (Bioorg Med Chem, 2010):
In brackets after ≈: the same amount, converted by molar mass.

Tests used:
Staphylococcus aureus = assay: Antibacterial activity against Staphylococcus aureus; type: functional
[1] = Selectivity index, ratio of EC50 for african green monkey Vero cells to MIC for Mycobacterium tuberculosis H37Rv ATCC 27294; type: functional
Escherichia coli = assay: Antibacterial activity against Escherichia coli; type: functional
Vero = assay: Cytotoxicity against african green monkey Vero cells; type: cell-based; conditions: Chlorocebus sabaeus
Outline: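 Mammalian-cell toxicity was measured in VERO cells and expressed as EC₅₀.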

[2] = tested on: Mycobacterium tuberculosis; assay: Antibacterial activity against Mycobacterium tuberculosis H37Rv ATCC 27294 after 7 days by microplate alamar blue assay; type: functional; conditions: H37Rv ATCC 27294, 168 h
Outline: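 Microplate alamar blue assay in 7H12 medium against M. tuberculosis H37Rv ATCC 27294 and against rifampicin-, isoniazid-, streptomycin- and kanamycin-resistant Mtb strains. Bacteria were incubated with test samples for 7 days, then fluorescence was read. MIC is the lowest concentration giving at least a 90% fluorescence reduction relative to untreated controls.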

[3] = tested on: Mycobacterium tuberculosis; assay: Antibacterial activity against Mycobacterium tuberculosis; type: functional

SMILES	MIC (Staphylococcus aureus) [µg/mL]	Selectivity Index [1]	MIC (Escherichia coli) [µg/mL]	EC50 (Vero) [µM]	MIC [2] [µM]	MIC [3] [µg/mL]
COc1ccc(Cn2nnc3c(-c4ccco4)ncnc32)cc1	> 32	>54	> 90	> 130	2.4 (≈ 0.738 µg/mL)	–
COc1ccc(Cn2ncc3c(-c4ccco4)ncnc32)cc1	> 32	>91	> 90	> 327	3.6 (≈ 1.1 µg/mL)	–
COc1ccc(Cn2ccc3c(-c4ccco4)ncnc32)cc1	> 32	>756	> 90	> 131	0.16 (≈ 0.0489 µg/mL)	–
COc1ccc(Cn2ccc3c(-c4cccs4)ncnc32)cc1	–	114	–	40	0.35 (≈ 0.112 µg/mL)	–
COc1ccc(Cn2ccc3c(-c4ccco4)nc(Cl)nc32)cc1	> 32	1063	> 90	85	0.08 (≈ 0.0272 µg/mL)	–
COc1ccc(Cn2ccc3c(-c4cccs4)nc(Cl)nc32)cc1	–	691	–	76	0.11 (≈ 0.0391 µg/mL)	–
COc1ccc(Cn2ccc3c(-c4ccco4)nc(OC)nc32)cc1	–	205	–	45	0.22 (≈ 0.0738 µg/mL)	–
COc1ccc(C(=O)c2cn(C)c3c(-c4ccco4)ncnc23)cc1	> 32	–	> 90	–	192 (≈ 64 µg/mL)	–
COc1ccc(C(=O)c2c[nH]c3c(-c4ccco4)ncnc23)cc1	> 32	–	> 90	–	> 300	–
COc1ccc(Cc2cn(C)c3c(-c4ccco4)ncnc23)cc1	> 32	–	> 90	–	97 (≈ 31 µg/mL)	–
COc1ccc(Cn2cnc3c(-c4cccs4)nc(Cl)nc32)cc1	–	–	–	–	–	0.78 (≈ 2.19 µM)
COc1ccc(Cn2cnc3c(-c4ccco4)ncnc32)cc1	–	>98	–	> 206	2.1 (≈ 0.643 µg/mL)	1.65 (≈ 5.39 µM)
COc1ccc(Cn2cnc3c(-c4ccco4)nc(Cl)nc32)cc1	–	>325	–	> 117	0.36 (≈ 0.123 µg/mL)	0.39 (≈ 1.14 µM)
CO[C@H]1/C=C/O[C@@]2(C)Oc3c(C)c(O)c4c(O)c(c(/C=N/N5CCN(C)CC5)c(O)c4c3C2=O)NC(=O)/C(C)=C\C=C\[C@H](C)[C@H](O)[C@@H](C)[C@@H](O)[C@@H](C)[C@H](OC(C)=O)[C@@H]1C [RIFAMPIN]	–	–	–	–	–	0.25 (≈ 0.304 µM)
